Reference: ChEMBL document CHEMBL4673177, “Structure-activity relationships of sulfonamides derived from carvacrol and their potential for the treatment of Alzheimer''s disease” (RSC Med Chem, 2020)
The source made the active and inactive calls. The calls are words filed in the database; no cut-off is given here.

How the values were obtained:
[1] = test system: Mus musculus; assay: Anxiolytic-like activity in STZ-induced mouse model of Alzheimer's disease assessed as open arm time permanency at 0.5 mg/kg, ip treated from 3 to 12 days starting from 3 days post initial STZ stimulation and measured on day 14 by elevated plus maze test (reference value: 37.6%); format: functional; conditions: time 3-12 day
Summary of the method: (§1)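 Female mice given STZ i.c.v. twice (48 h apart) were treated i.p. until day 12. Each mouse was placed in the centre of the elevated plus maze facing a closed arm and observed for 5 min. N about 8–10 per group.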

[2] = test system: Mus musculus; assay: Anxiolytic-like activity in STZ-induced mouse model of Alzheimer's disease assessed as open arm frequency at 0.5 mg/kg, ip treated from 3 to 12 days starting from 3 days post initial STZ stimulation and measured on day 14 by elevated plus maze test (reference value: 51.17%); format: functional; conditions: time 3-12 day; summary of the method: as §1
[3] = Effect on locomotory activity in STZ-induced mouse model of Alzheimer's disease assessed as number of crossing 0.5 mg/kg, ip treated from 3 to 12 days by open field test (reference value: 114.00 +/- 3.12); format: organism-based; conditions: in vivo, time 3-12 day
[4] = Effect on behavioral activity in STZ-induced mouse model of Alzheimer's disease assessed as rearing at 0.5 mg/kg, ip treated from 3 to 12 days by open field test (reference value: 53.60 +/- 1.62); format: organism-based; conditions: in vivo, time 3-12 day
[5] = test system: Mus musculus; assay: Antialzheimer activity in streptozotocin-induced mouse model of memory impairment assessed as median time of avoidance latency descent at 0.5 mg/kg, ip treated from 3 to 12 days starting from 3 days post initial STZ stimulation and measured on day 16 by avoidance test (reference value: 14 sec); format: functional; conditions: time 3-12 day
[6] = test system: Mus musculus; assay: Antioxidant activity in STZ-induced mouse model of Alzheimer's disease assessed as increase in GSH level in brain at 30 mg/kg, ip treated from 3 to 12 days starting from 3 days post initial STZ stimulation and measured on day 17 by spectrophotometric method; format: functional, organism-based; conditions: time 3-12 day
Summary of the method: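 Brains collected one day after the last behavioural test, homogenized in phosphate buffer pH 7.4 and spun at 3000g for 15 min. Whole-brain GSH in the supernatant measured by a modified Beutler method, absorbance at 412 nm. Quantified against a GSH standard curve (5–50 μg); expressed as nmol GSH/mg protein.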

[7] = test system: Mus musculus; assay: Antioxidant activity in STZ-induced mouse model of Alzheimer's disease assessed as reduction in TBARS level in brain at 30 mg/kg, ip treated from 3 to 12 days starting from 3 days post initial STZ stimulation and measured on day 17 by spectrophotometric method; format: functional, organism-based; conditions: time 3-12 day
Summary of the method: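 After the final behavioural test, brain homogenate (phosphate buffer pH 7.4, 3000g for 15 min) used for TBARS. The mixture was vortexed and centrifuged at 4000g for 10 min. The organic layer was read at 532 nm.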

[8] = test system: Mus musculus; assay: Antialzheimer activity in streptozotocin-induced mouse model of memory impairment assessed as median time of avoidance latency descent at 30 mg/kg, ip treated from 3 to 12 days starting from 3 days post initial STZ stimulation and measured on day 16 by avoidance test (reference value: 14 sec); format: functional; conditions: time 3-12 day
Summary of the method: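 3-month-old female mice (25.0–30.0 g), STZ given i.c.v. as 3 μL of 2.5 mg mL-1 solution, repeated after 48 h. Vehicle or compound dosed i.p. until day 12. Training: shock 0.4 mA for 2 s on stepping down from the platform. Next-day test session without shock; descent latency timed. Reported as median with interquartile interval. N = 8–10 per group.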

[9] = test system: Mus musculus; assay: Anxiolytic-like activity in STZ-induced mouse model of Alzheimer's disease assessed as open arm time permanency at 30 mg/kg, ip treated from 3 to 12 days starting from 3 days post initial STZ stimulation and measured on day 14 by elevated plus maze test (reference value: 37.6%); format: functional; conditions: time 3-12 day
[10] = test system: Mus musculus; assay: Anxiolytic-like activity in STZ-induced mouse model of Alzheimer's disease assessed as open arm frequency at 30 mg/kg, ip treated from 3 to 12 days starting from 3 days post initial STZ stimulation and measured on day 14 by elevated plus maze test (reference value: 51.17%); format: functional; conditions: time 3-12 day
[11] = Effect on behavioral activity in STZ-induced mouse model of Alzheimer's disease assessed as rearing at 30 mg/kg, ip treated from 3 to 12 days by open field test (reference value: 53.60 +/- 1.62); format: ADME, organism-based; conditions: in vivo, time 3-12 day
[12] = Effect on locomotory activity in STZ-induced mouse model of Alzheimer's disease assessed as number of crossing 30 mg/kg, ip treated from 3 to 12 days by open field test (reference value: 114.00 +/- 3.12); format: organism-based; conditions: in vivo, time 3-12 day
[13] = target: Acetylcholinesterase (Homo sapiens, UniProt P22303); assay: Inhibition of AChE (unknown origin) using acetylthiocholine iodide as substrate preincubated for 15 mins followed by substrate addition and measured after 30 mins by Ellman's method
Sequence of Acetylcholinesterase (P22303 whole entry): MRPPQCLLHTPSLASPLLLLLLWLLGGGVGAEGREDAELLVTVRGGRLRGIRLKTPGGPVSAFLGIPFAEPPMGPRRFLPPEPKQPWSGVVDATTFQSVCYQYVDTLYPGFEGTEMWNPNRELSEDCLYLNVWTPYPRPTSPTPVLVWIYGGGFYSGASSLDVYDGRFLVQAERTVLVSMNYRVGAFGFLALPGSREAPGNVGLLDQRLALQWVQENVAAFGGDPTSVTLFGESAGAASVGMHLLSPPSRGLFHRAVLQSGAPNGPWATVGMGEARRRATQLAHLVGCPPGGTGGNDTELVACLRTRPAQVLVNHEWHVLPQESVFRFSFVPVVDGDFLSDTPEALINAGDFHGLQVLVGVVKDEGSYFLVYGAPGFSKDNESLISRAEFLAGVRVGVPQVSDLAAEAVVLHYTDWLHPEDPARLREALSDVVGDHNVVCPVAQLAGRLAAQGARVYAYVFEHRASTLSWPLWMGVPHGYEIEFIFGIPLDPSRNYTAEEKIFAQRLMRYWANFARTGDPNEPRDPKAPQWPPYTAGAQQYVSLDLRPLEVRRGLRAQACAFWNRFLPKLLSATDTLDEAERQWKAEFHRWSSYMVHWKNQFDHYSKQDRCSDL

| Compound | Activity [1] | Activity [2] | Activity [3] | Activity [4] | Time [5] | Activity [6] | Activity [7] | Time [8] | Activity [9] | Activity [10] | Activity [11] | Activity [12] | IC50 [13] |
| --- | --- | --- | --- | --- | --- | --- | --- | --- | --- | --- | --- | --- | --- |
| COc1ccc2c3c1O[C@H]1C[C@@H](O)C=C[C@@]31CCN(C)C2 [GALANTAMINE] | 6.6% | 22.3% | 122.5 | 54.23 | 122.5 s | – | – | – | – | – | – | – | – |
| Cc1cc(S(=O)(=O)Nc2ccccc2O)c(C(C)C)cc1O | – | – | – | – | – | Active | Active | 107 s | 42% | 41.9% | 44.56 | 107 | 8.74 µM |
| Cc1cc(S(=O)(=O)Nc2cnccn2)c(C(C)C)cc1O | – | – | – | – | – | Active | Active | 80 s | 19.3% | 47.7% | 50.17 | 108.34 | 7.34 µM |
| Cc1cc(S(=O)(=O)NN)c(C(C)C)cc1O | – | – | – | – | – | Active | Active | 130 s | 17.1% | 43.31% | 44.18 | 98.45 | 9.24 µM |
| Cc1cc(S(=O)(=O)N2CCOCC2)c(C(C)C)cc1O | – | – | – | – | – | Active | Active | 116.5 s | 14.3% | 25.11% | 43.8 | 116.3 | 5.64 µM |
| Cc1cc(S(=O)(=O)NCc2ccccn2)c(C(C)C)cc1O | – | – | – | – | – | – | – | 72 s | 76% | 69.44% | 46.17 | 102.45 | 6.99 µM |
| Cc1ccc(C(C)C)cc1O [CARVACROL] | – | – | – | – | – | – | – | – | – | – | – | – | 284 µM |
